Test results from paper PMC10825549 (JID Innovations, 2023).
Values joined by “and” are separate entries in the source; they are usually repeats but may differ in a detail not shown here. Identical values can stand only once.

Tested on: participants with atopic dermatitis
Experiment: Phase 2a study ATI-1777-AD-201: safety
Type: in vivo, human
Method in brief: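 Adults with moderate/severe AD applied 2% solution or vehicle twice daily for 4 weeks. TEAEs: onset on/after first dose and before last dose […], counted once per preferred term and system organ class. Also assessed serious AEs, labs, vital signs, physical exams, 12-lead ECG. Full analysis set; safety reviewed every 4 weeks.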

[1] = TEAE, full analysis set, n = 23

CCOC(=O)c1cnc2[nH]ccc2c1N[C@@H]1CCCN(C(=O)CC#N)C1 [ATI-1777, ethyl (R)-4-((1-(2-cyanoacetyl)piperidin-3-yl)amino)-1H-pyrrolo[2,3-b]pyridine-5-carboxylate]
Atrial fibrillation, Number of Subjects (TEAE, PT, n = 23): 1 (4.3) n (%) | Blood CPK increased, Number of Events (TEAE, PT, n = 23): 2 | Blood CPK increased, Number of Subjects (TEAE, PT, n = 23): 2 n (%) and 2 (8.7) n (%) | COVID-19, Number of Events (TEAE, PT, n = 23): 0 | COVID-19, Number of Subjects (TEAE, PT, n = 23): 0 n (%) | Candida infection, Number of Events (TEAE, PT, n = 23): 1 | Candida infection, Number of Subjects (TEAE, PT, n = 23): 1 (4.3) n (%) | Dizziness, Number of Events (TEAE, PT, n = 23): 1 | Dizziness, Number of Subjects (TEAE, PT, n = 23): 1 (4.3) n (%) | Folliculitis, Number of Events (TEAE, PT, n = 23): 1 | Folliculitis, Number of Subjects (TEAE, PT, n = 23): 1 (4.3) n (%) | Food poisoning, Number of Events (TEAE, PT, n = 23): 1 | Food poisoning, Number of Subjects (TEAE, PT, n = 23): 1 (4.3) n (%) | Headache, Number of Events (TEAE, PT, n = 23): 2 | Headache, Number of Subjects (TEAE, PT, n = 23): 2 n (%) and 2 (8.7) n (%) | Lipase increased, Number of Events (TEAE, PT, n = 23): 1 | Lipase increased, Number of Subjects (TEAE, PT, n = 23): 1 (4.3)1 n (%) | Oropharyngeal pain, Number of Events (TEAE, PT, n = 23): 0 | Oropharyngeal pain, Number of Subjects (TEAE, PT, n = 23): 0 n (%) | Pharyngitis streptococcal, Number of Events (TEAE, PT, n = 23): 0 | Pharyngitis streptococcal, Number of Subjects (TEAE, PT, n = 23): 0 n (%) | Rash, Number of Events (TEAE, PT, n = 23): 0 | Rash, Number of Subjects (TEAE, PT, n = 23): 0 n (%) | SARS-CoV-2 test positive, Number of Events (TEAE, PT, n = 23): 0 | SARS-CoV-2 test positive, Number of Subjects (TEAE, PT, n = 23): 0 n (%) | Sinus congestion, Number of Events (TEAE, PT, n = 23): 0 | Sinus congestion, Number of Subjects (TEAE, PT, n = 23): 0 n (%) | Skin fragility, Number of Events (TEAE, PT, n = 23): 0 | Skin fragility, Number of Subjects (TEAE, PT, n = 23): 0 n (%) | Somnolence, Number of Events (TEAE, PT, n = 23): 0 | Somnolence, Number of Subjects (TEAE, PT, n = 23): 0 n (%) | Tinea infection, Number of Events (TEAE, PT, n = 23): 1 | Tinea infection, Number of Subjects (TEAE, PT, n = 23): 1 (4.3) n (%) | Transaminases increased, Number of Events (TEAE, PT, n = 23): 1 | Transaminases increased, Number of Subjects (TEAE, PT, n = 23): 1 (4.3) n (%) | Urinary tract infection, Number of Events (TEAE, PT, n = 23): 1 | Urinary tract infection, Number of Subjects (TEAE, PT, n = 23): 1 n (%) and 1 (4.3) n (%) | Cardiac disorders, Number of Events (TEAE, SOC, n = 23): 1 | Cardiac disorders, Number of Subjects (TEAE, SOC, n = 23): 1 (4.3) n (%) | Gastrointestinal disorders, Number of Events (TEAE, SOC, n = 23): 1 | Gastrointestinal disorders, Number of Subjects (TEAE, SOC, n = 23): 1 (4.3) n (%) | General disorders and administration site conditions, Number of Events (TEAE, SOC, n = 23): 1 | General disorders and administration site conditions, Number of Subjects (TEAE, SOC, n = 23): 1 (4.3) n (%) | Infections and infestations, Number of Events (TEAE, SOC, n = 23): 4 | Infections and infestations, Number of Subjects (TEAE, SOC, n = 23): 3 (13.0) n (%) | Investigations, Number of Events (TEAE, SOC, n = 23): 5 | Investigations, Number of Subjects (TEAE, SOC, n = 23): 3 (13.0) n (%) | Neoplasms benign, malignant, and unspecified (including cysts and polyps), Number of Events (TEAE, SOC, n = 23): 1 | Neoplasms benign, malignant, and unspecified (including cysts and polyps), Number of Subjects (TEAE, SOC, n = 23): 1 (4.3) n (%) | Nervous system disorders, Number of Events (TEAE, SOC, n = 23): 3 | Nervous system disorders, Number of Subjects (TEAE, SOC, n = 23): 3 (13.0) n (%) | Respiratory, thoracic, and mediastinal disorders, Number of Events (TEAE, SOC, n = 23): 0 | Respiratory, thoracic, and mediastinal disorders, Number of Subjects (TEAE, SOC, n = 23): 0 n (%) | Skin and subcutaneous tissue disorders, Number of Events (TEAE, SOC, n = 23): 0 | Skin and subcutaneous tissue disorders, Number of Subjects (TEAE, SOC, n = 23): 0 n (%) | Any AE, Number of Events [1]: 16 | Any AE, Number of Subjects [1]: 9 (39.1) n (%) | participants who discontinued study participation owing to TEAEs (n = 23): No participants | TEAE related to study treatment (one related TEAE in the group): mild application site pruritus
